# Assay results reported in ChEMBL document CHEMBL1122996, “Interactions of apomorphine with serum and tissue proteins” (J Med Chem, 1985).
# Several values for one entry are separate records, joined by “and”; a condition that tells them apart may be missing. Equal values may be shown once.
# Experiments:
# Mus musculus [1] = species on record: Mus musculus; experiment: Radio activity covalently bound to striatum of mouse brain; type: functional
# Method in brief: (§1)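 Male CD-1 mice (~35 g, n=10) given apomorphine 30 mg/kg with [3H]-apomorphine (0.153 mCi/kg) ip daily for 14 days, killed 24 h after the last dose. Plasma from infraorbital sinus; brain split into striatum, cerebellum, forebrain without striatum. Protein-bound radioactivity expressed as µg/g protein (albumin equivalent; plasma µg/mL) and as % of total tissue radioactivity.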
# Mus musculus [2] = species on record: Mus musculus; experiment: Radio activity of [3H]-l in washed mice GI tract on day 1; type: functional, Gastrointestinal tract
# Method in brief: (§2)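 Male CD-1 mice (~35 g, n=10 per group) received apomorphine 30 mg/kg with [3H]-apomorphine (0.153 mCi/kg) ip, once or daily for 14 days. Killed 24 h after the last dose; GI tract (with contents or washed with distilled water), liver and kidney (rinsed of blood) and skeletal tissue taken. Radioactivity given as % of total dose; skeletal tissue as % dose/g wet weight.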
# Mus musculus [3] = species on record: Mus musculus; experiment: Ratio of accumulation of radioactivity from 14 to 1 day in washed gastro intestinal track; type: functional
# Method in brief: (§3)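 Male CD-1 mice (~35 g, 10 per group) received 1 at 30 mg/kg ip with [³H]-1 (0.153 mCi/kg), once or daily for 14 days, with free access to food and water. At 24 h after the last dose, plasma (infraorbital sinus), brain regions, kidney, liver and GI tract were taken for radioactivity counting. The accumulation ratio is radioactivity after 14 doses divided by radioactivity after 1 dose.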
# Albumin [4] = molecular target: T1, Albumin (Bos taurus, UniProt P02769); experiment: Covalent binding of compound to serum albumin after 1 hr when the level of [8,9-3H2]-1is 2.7 dpm *10e6 expressed as mol of drug/mol of serum albumin; conditions: cattle
# Method in brief: (§4)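 BSA (32 mg) with 2 mg apomorphine HCl hemihydrate plus tritiated [8,9-3H2]apomorphine at the level stated, in pH 7.4 phosphate buffer, 2.1 mL total, incubated 1 h. Incubates were extracted twice with ethyl acetate. Protein-bound radioactivity was measured by LSC after one of three workups: perchloric acid precipitation with repeated trifluoroacetic acid-ethanol washes; Sephadex G-25 gel filtration in 1% sodium lauryl sulfate buffer; or 4-day dialysis.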
# Mus musculus [5] = species on record: Mus musculus; experiment: Radio activity in skeletal tissue (% dose/g of wet wt) on 14 days; type: functional; method in brief: as §2
# Mus musculus [6] = species on record: Mus musculus; experiment: Percentage of covalently bound total in cerebellum of mouse; type: functional; method in brief: as §1
# Sus scrofa [7] = species on record: Sus scrofa; experiment: Percentage binding to swine plasma proteins at 10.0 ug/mL concentration of the compound; type: cell-free
# Method in brief: (§5)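 Plasma came from male Sprague-Dawley rats (~450 g, ether, vena cava blood, lithium heparin) or from six mature female swine (jugular catheter, heparinized). It was spiked with 1-HCl (10 ng–50 µg/mL) containing 0.5 mCi/mL [³H]-1. Samples were ultrafiltered as for human plasma, and the ultrafiltrate was analysed by HPLC peak-collection LSC. N = 4.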
# Mus musculus [8] = species on record: Mus musculus; experiment: Radio activity covalently bound to cerebellum of mouse brain; type: functional; method in brief: as §1
# Albumin [9] = molecular target: T1, Albumin; experiment: Covalent binding of compound to serum albumin after 1 hr when the level of [8,9-3H2]-1is 2.3 dpm *10e6 expressed as mol of drug/mol of BSA; conditions: cattle; method in brief: as §4
# Mus musculus [10] = species on record: Mus musculus; experiment: Radio activity accumulation in forebrain without striatum (Excreatable reactivity) on 14 days; type: functional
# Method in brief: (§6)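 Male CD-1 mice (~35 g, n=10 per group) given apomorphine 30 mg/kg fortified with [3H]-apomorphine (0.153 mCi/kg) ip, either once or daily for 14 days. Sampled 24 h after the last dose: plasma from infraorbital sinus (extractable and nonextractable radioactivity) and brain regions (striatum, cerebellum, forebrain without striatum). Radioactivity expressed as µg apomorphine equivalent per mL or per g […].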
# Homo sapiens [11] = species on record: Homo sapiens; experiment: Percentage binding to human plasma proteins was determined by measuring HPLC peak at 50.0 micro g/ml concentration in plasma; type: cell-free
# Method in brief: (§7)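 Fresh plasma from fasted healthy human volunteers was spiked with 1-HCl plus [³H]-1 tracer. It was incubated 10 min at 37 °C and ultrafiltered through YMT membranes (1000g, 5 min, 37 °C). Ultrafiltrate was acidified with pH 3.0 acetate buffer containing carrier 1-HCl, argon-flushed and frozen at -15 °C. Phenyl-column HPLC was read by peak-eluate collection LSC, UV peak area, or radiochemical detection. % bound was calculated from total vs ultrafiltrate using a plasma water fraction of 0.93.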
# Sus scrofa [12] = species on record: Sus scrofa; experiment: Percentage binding to swine plasma proteins at 5.0 ug/mL concentration of the compound; type: cell-free; method in brief: as §5
# Mus musculus [13] = species on record: Mus musculus; experiment: Ratio of accumulation of radioactivity from 14 to 1 day in kidney; type: functional; method in brief: as §3
# Mus musculus [14] = species on record: Mus musculus; experiment: Radio activity of [3H]-l in mice liver on day 1; type: functional; method in brief: as §2
# Rattus norvegicus = species on record: Rattus norvegicus; experiment: Percentage binding to rat plasma proteins at 1 ug/mL concentration of the compound; type: cell-free; method in brief: as §5
# Mus musculus [15] = species on record: Mus musculus; experiment: Percentage of covalently bound total in striatum of mouse; type: functional; method in brief: as §1
# Mus musculus [16] = species on record: Mus musculus; experiment: Ratio of accumulation of radioactivity from 14 to 1 day in cerebellum; type: functional; method in brief: as §3
# Mus musculus [17] = species on record: Mus musculus; experiment: Radio activity covalently bound to forebrain without striatum of mouse brain; type: functional; method in brief: as §1
# Mus musculus [18] = species on record: Mus musculus; experiment: Ratio of accumulation of radioactivity from 14 to 1 day in striatum; type: functional; method in brief: as §3
# Mus musculus [19] = species on record: Mus musculus; experiment: Radio of accumulation of radioactivity from 14 to 1 day in nonextractable radioactivity in plasma brain; type: functional; method in brief: as §3
# Sus scrofa [20] = species on record: Sus scrofa; experiment: Percentage binding to swine plasma proteins at 0.10 ug/mL concentration of the compound; type: cell-free; method in brief: as §5
# Mus musculus [21] = species on record: Mus musculus; experiment: Ratio of accumulation of radioactivity from 14 to 1 day in skeletal tissue (%dose/g of wet wt); type: functional; method in brief: as §3
# Sus scrofa [22] = species on record: Sus scrofa; experiment: Percentage binding to swine plasma proteins a t0.01 ug/mL concentration of the compound; type: cell-free; method in brief: as §5
# Mus musculus [23] = species on record: Mus musculus; experiment: Radio activity in skeletal tissue(% dose/g of wet wt) contents on day 1; type: functional; method in brief: as §2
# Mus musculus [24] = species on record: Mus musculus; experiment: Percentage of covalently bound total in forebrain without striatum of mouse; type: functional; method in brief: as §1
# Mus musculus [25] = species on record: Mus musculus; experiment: Radio activity accumulation in extractable reactivity in plasma (Excreatable reactivity) on day 1; type: functional; method in brief: as §6
# Homo sapiens [26] = species on record: Homo sapiens; experiment: Percentage binding to human plasma proteins was determined by collecting HPLC eluate at 0.10 micro g/ml concentration of compound 1 in plasma; type: cell-free; method in brief: as §7
# Homo sapiens [27] = species on record: Homo sapiens; experiment: Percentage binding to human plasma proteins was determined by collecting HPLC eluate at 10.0 micro g/ml concentration of compound 1 in plasma; type: cell-free; method in brief: as §7
# Mus musculus [28] = species on record: Mus musculus; experiment: Radio activity accumulation in forebrain without striatum (Excreatable reactivity) on day 1; type: functional; method in brief: as §6
# Mus musculus [29] = species on record: Mus musculus; experiment: Ratio of accumulation of radioactivity from 14 to 1 day in extractable reactivity in plasma; type: functional; method in brief: as §3
# Sus scrofa [30] = species on record: Sus scrofa; experiment: Percentage binding to swine plasma proteins at 50 ug/mL concentration of the compound; type: cell-free; method in brief: as §5
# Albumin [31] = molecular target: T1, Albumin; experiment: Covalent binding of compound to serum albumin after 1 hr when the level of [8,9-3H2]-1is 2.0 dpm *10e6 expressed as mol of drug/mol of serum albumin; conditions: cattle; method in brief: as §4
# Sus scrofa [32] = species on record: Sus scrofa; experiment: Percentage binding to swine plasma proteins at 100 ug/mL concentration of the compound; type: cell-free
# Mus musculus [33] = species on record: Mus musculus; experiment: Radio activity accumulation in cerebellum (Excreatable reactivity) on 14 days; type: functional; method in brief: as §6
# T1 sequence (P02769 whole entry): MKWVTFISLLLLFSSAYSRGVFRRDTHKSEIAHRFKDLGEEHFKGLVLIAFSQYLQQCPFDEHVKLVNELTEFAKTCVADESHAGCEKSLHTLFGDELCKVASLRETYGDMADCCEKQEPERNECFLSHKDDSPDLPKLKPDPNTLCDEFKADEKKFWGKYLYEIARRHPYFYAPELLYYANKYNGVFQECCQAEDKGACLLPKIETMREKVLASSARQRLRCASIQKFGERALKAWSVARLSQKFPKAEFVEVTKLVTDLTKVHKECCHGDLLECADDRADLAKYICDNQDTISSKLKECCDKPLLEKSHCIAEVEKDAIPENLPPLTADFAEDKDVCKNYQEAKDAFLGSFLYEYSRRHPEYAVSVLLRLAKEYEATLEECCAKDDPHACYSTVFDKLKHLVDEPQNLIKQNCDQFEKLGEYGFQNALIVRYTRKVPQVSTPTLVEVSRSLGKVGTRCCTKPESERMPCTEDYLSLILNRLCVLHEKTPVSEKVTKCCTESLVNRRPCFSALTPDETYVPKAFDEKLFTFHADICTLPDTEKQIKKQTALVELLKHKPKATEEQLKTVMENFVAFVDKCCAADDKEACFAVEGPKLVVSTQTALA
compound,measurement,setting,value
CN1CCc2cccc3c2[C@H]1Cc1ccc(O)c(O)c1-3 [APOMORPHINE],Binding,Mus musculus [1],0.94 µg/g
same,Amount,Mus musculus [2],0.065%
same,Ratio,Mus musculus [3],9.7
same,Binding,Albumin [4],4 M of drug (M of BSA)-1 and 5.9 M of drug (M of BSA)-1
same,Amount,Mus musculus [5],0.394%
same,Binding,Mus musculus [6],1.71%
same,Binding,Sus scrofa [7],86.8%
same,Binding,Mus musculus [8],0.98 µg/g
same,Binding,Albumin [9],3.4 M of drug (M of BSA)-1
same,Accumulation,Mus musculus [10],69.6 µg/g
same,Binding,Homo sapiens [11],94.9%
same,Binding,Sus scrofa [12],90.4%
same,Ratio,Mus musculus [13],3.1
same,Amount,Mus musculus [14],0.38%
same,Binding,Rattus norvegicus,90.4%
same,Binding,Mus musculus [15],1.65%
same,Ratio,Mus musculus [16],2.9
same,Binding,Mus musculus [17],1.13 µg/g
same,Ratio,Mus musculus [18],2.7
same,Ratio,Mus musculus [19],2.6
same,Binding,Sus scrofa [20],93%
same,Ratio,Mus musculus [21],1.6
same,Binding,Sus scrofa [22],94.8%
same,Amount,Mus musculus [23],0.245%
same,Binding,Mus musculus [24],1.62%
same,Accumulation,Mus musculus [25],0.561 µg/mL
same,Binding,Homo sapiens [26],97.8%
same,Binding,Homo sapiens [27],95.3% and 96.9%
same,Accumulation,Mus musculus [28],23.1 µg/g
same,Ratio,Mus musculus [29],2.6
same,Binding,Sus scrofa [30],87%
same,Binding,Albumin [31],3 M of drug (M of BSA)-1
same,Binding,Sus scrofa [32],85.7%
same,Accumulation,Mus musculus [33],57.3 µg/g
